Screens as filed in PubChem.
STAT1 inh: STAT1 signaling inhibitors, primary screen, cell-based, HTS, luciferase reporter; NIH 3T3 STAT1-luciferase reporter, IFN-gamma, luminescence; inhibition, % at 5.5 µM; actives 0.35% (n = 200,000);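 active = inhibition above a set limit, the mean inhibition across all tested compounds plus 3 SD, cut at about 34% in these data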;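 also: 0% = IFN-gamma with DMSO and 100% = IFN-gamma with 300 µM nifuroxazide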
STAT3 blocker: IL-6 driven STAT3 reporter inhibitors, primary screen, U3A cells, luciferase, luminescence, MLSCN library; actives 0.89% (n = 190,000); IL-6 STAT3-luciferase reporter; host cell line lacks STAT1; AID 862, 2007; inhibition, % at 5.5 µM;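 active = inhibition above the mean inhibition across all screened compounds plus 3 SD, cut at about 44% in these data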;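 also: 0% = DMSO only wells and 100% = 100 µM nifuroxazide control wells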
STAT3 activator: IL-6 driven STAT3 reporter potentiators, primary screen, U3A cells, luciferase, luminescence, MLSCN library | IL-6 STAT3-luciferase reporter; 100% = signal with IL-6 EC80 alone | activation (% of control), % at 5.6 µM | actives 0.91% (n = 190,000);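 active = activation above the screen-wide mean of compound activation plus 3 SD, cut at about 130% in these data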;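 also: 0% = background luminescence of wells with medium and substrate only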
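Detection: reporter luminescence signal / Assay system: STAT1-lacking human U3A cells, STAT3 luciferase reporter / Incubation: compound pre-incubation 1 h before IL-6, then 6 h stimulation at 37 °C / Control set: IL-6-only high control / Read-out: % activation relative to IL-6 control / Probe or stimulus: Interleukin-6, 33 ng/mL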
STAT1 act: STAT1 signaling activators, primary screen, cell-based, HTS, luciferase reporter. activation (% of control), % at 5.5 µM. AID 932, 2007. NIH 3T3 STAT1-luciferase reporter, IFN-gamma, luminescence; 100% = IFN-gamma alone, no compound. actives 2.6% (n = 200,000);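 active = activation above the screen-wide mean activation plus 3 SD, cut at about 130% in these data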;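 also: raw ratio to IFN-gamma control signal so 100% means no change and 0% no light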
NF-kB neuron act: activators of NF-kB expression in neurons, primary screen, cell-based, HTS; human neuronal cells, NF-kB reporter expression; active compounds read high; fold change at 12.5 µM; actives 1.6% (n = 190,000); AID 1239, 2008; in the data active = fold change above about 3.3
APP 5'UTR act: activators of APP 5'UTR luciferase reporter, primary screen, SH-SY5Y cells | SH-SY5Y APP 5'UTR luciferase reporter, luminescence; zero percent = DMSO vehicle wells | activation, % at 2 µM | actives 1% (n = 190,000) | AID 1276, 2008;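 active = activation above a set limit, based on mean plus 3 SD of controls, cut at about 140% in these data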
The depositor's hits bear a star; . = not tested or not shown. Compounds with a hit are over-represented: about 4.9% of the library has one in this group of screens.

SMILES | STAT1 inh | STAT3 blocker | STAT3 activator | STAT1 act | NF-kB neuron act | APP 5'UTR act
Clc1ccc(OCc2cc(-c3ccccc3)no2)cc1Cl | -10 | 15 | 92 | 109 | 1.8 | 12
Cc1c(/C(O)=C2/C(=O)C(=O)N(Cc3cccnc3)C2c2ccccn2)cnn1-c1ccccc1 (configuration not stated) | 55* | 64* | 50 | 49 | 1 | 17
C/C(=N\NC(=O)COc1ccc(C)cc1C(C)C)c1ccc(-n2ccnc2)cc1 | -3 | -12 | 106 | 103 | 0.88 | 13
COc1cc(C=O)ccc1OCc1cccc(Br)c1 | -34 | -5 | 104 | 130* | 1.1 | 58
CCNC(=S)Nc1ccc(Cl)c(C(F)(F)F)c1 | 6 | 11 | 92 | 94 | 1.1 | 3
Cc1ccc(C(=O)/C=C/Nc2ccccc2C(N)=O)o1 | -22 | 8 | 96 | 120 | 1.4 | 30
CCCCN(CCCC)c1nc2ccccc2nc1NS(=O)(=O)c1ccc(NC(C)=O)cc1 | 0 | 13 | 93 | 100 | 1 | 1
O=C1c2ccccc2C(=O)N1CN(C(=O)COc1ccccc1)c1ccc(F)cc1 | 11 | 10 | 95 | 90 | 1.2 | -8
O=c1c(Cl)c(N2CCOCC2)cnn1-c1nc2ccccc2[nH]1 | -42 | 28 | 83 | 136* | 1.3 | 104
O=C(Nc1ccc2c(c1)OCCO2)c1cccc2nc3ccccc3nc12 | -8 | 34 | 79 | 107 | 0.52 | -46
Cc1cc(C)n(-c2ccc(C(=O)OCC(=O)Nc3cc(Cl)ccc3[N+](=O)[O-])cc2)n1 | 0 | -41 | 134* | 100 | 0.97 | -11
O=C(Nc1ccc2c(c1)OCCO2)c1ccccn1 | 47* | 70* | 45 | 56 | 2.6 | 107
Cn1cc(CNC(=O)/C=C/c2ccc(Cl)cc2)cn1 | -5 | 0 | 101 | 104 | 1.1 | -4
Cc1ccc(-c2nc3ccccc3n2C)o1 | -32 | 26 | 83 | 130* | 3.6* | 46
COc1ncnc2c1oc1ccccc12 | -52 | -13 | 113 | 146* | 3.3* | 100
COc1ccc2oc(=O)c(/C(C)=N/Nc3nc(-c4cc(C)ccc4C)cs3)cc2c1 | -2 | -4 | 107 | 102 | 1 | -7
Cn1c(-c2ccc3c(c2)OCO3)cnc1NCc1ccccc1 | -13 | 5 | 103 | 111 | 1.1 | 7
Clc1ccc(/C=N/Nc2nc(Cl)nc3ccccc23)cc1 | -36 | 10 | 93 | 133* | 1.6 | 28
Cc1cc(-c2nnc3n2N=C(c2ccc(-c4ccccc4)cc2)CS3)n[nH]1 | 3 | 13 | 91 | 97 | 0.72 | 26
Brc1ccc(-c2nc(-c3ccccc3)no2)o1 | -53 | -12 | 114 | 149* | 4.1* | 143*
COc1ccc(-c2cn3c(n2)CCC3)cc1 | -32 | -4 | 108 | 129* | 2.3 | 36
O=C(N/N=C/c1ccc(O)cc1)Nc1cccc2nsnc12 | -20 | 17 | 88 | 118 | 0.37 | -12
Cc1csc(NC(=O)c2cccn2C)n1 | -35 | 4 | 98 | 131* | 3.2 | 90
COc1cccc(-n2c(SCC(=O)N3CCCCC3)nc3c([nH]c4ccccc43)c2=O)c1 | 9 | . | . | 91 | 1 | 3
Cc1cc(C)cc(C(=O)Nc2ccc(N3CCCC3)cc2)c1 | -54 | -4 | 113 | 151* | 2.6 | 146*
COc1ccc(CNc2nc(S(=O)(=O)c3ccccc3)c(Cl)s2)cc1OC | 8 | 12 | 92 | 93 | 0.86 | -9
Cc1cc2cc3c(cc2nc1SCc1ccccn1)OCCO3 | 7 | -4 | 103 | 94 | 1.4 | 37
O=C(Nc1ccc(Cl)cc1)c1ccc(Br)cc1F | -43 | -2 | 101 | 140* | 7.8* | 150*
